Here are results for 73 sequences from the array DNA melting data of Ke et al. (doi:10.1101/2024.01.08.574731).

A short description of series [1]: melting temperature; fluorescence melt of hairpins on a sequencing array, two-state fit, raised by 9.35 °C to match UV melts. As to conditions: sodium 0.088 M. Summed up: (§1)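 Bootstrapped two-state fits yielded melting temperature and folding enthalpy for library hairpins. Cy3 fluorescence, with annealed Cy3 and quencher oligos, was imaged on a sequenced MiSeq flow cell in 50 mM Na-HEPES pH 8.0, 25 mM NaCl in 2.5 °C steps up to 60 °C, and normalised to pre-quench Cy3 and to control constructs. Four replicates were combined by inverse variance, and fitted temperatures were raised by 9.35 °C to match UV melts.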

The nature of series [2]: folding enthalpy; higher = less favourable; fluorescence melt of hairpins on a sequencing array, two-state fit. As to conditions: sodium 0.088 M. Summed up:
as §1

Turning to GCCGTGGGAAACCACAGC ((.((((....)))).)), the Tm in series [1] came to 49.4 °C. Besides, the folding enthalpy in series [2] is -18.6 kcal/mol.
On the same counts, the results for GCCGTTCGAAAGAAGGC (((.(((....)))))) are 50.4 °C and -30.4 kcal/mol.
The like results for GCCGTTGGAAACGACGGC (((((.(....).))))) were, in that order, 66.1 °C and -38 kcal/mol.
On the same counts, the results for GCCTAACGAAAGTTCGGC (((.(((....))).))) are 52.4 °C and -34.8 kcal/mol.
With GCCTAAGGAAACCTAGGC (((((.(....).))))), in series [1], the Tm stood at 44.9 °C. Further, in series [2], the folding enthalpy was -39.3 kcal/mol.
As to GCCTAAGGAAACTCAGGC ((((.((....)).)))), in series [1], the Tm is 35.6 °C. For the same sequence, in series [2], the folding enthalpy was -31.3 kcal/mol.
On the same counts, the results for GCCTACCGAAAGGTTGGC (((.(((....))).))) are 62.5 °C and -35.4 kcal/mol.
The like results for GCCTACGAAAGTAACGGC ((((((....)))..))) were, in that order, 44 °C and -26.5 kcal/mol.
On the same counts, the results for GCCTACGAAAGTAAGGC ((((((....))).))) are 56.9 °C and -31.3 kcal/mol.
For the sequence GCCTACGAAAGTAGGGGC ((((((....)))..))), the Tm in series [1] amounted to 61.3 °C. Further, the folding enthalpy in series [2] was -14.4 kcal/mol.
On the same counts, the results for GCCTACGAAAGTATGGC ((((((....))).))) are 52.3 °C and -24.6 kcal/mol.
The like results for GCCTACTCGAAAGAGGGC (((..(((....)))))) were, in that order, 44.1 °C and -26.4 kcal/mol.
The like results for GCCTAGCGAAAGCAACGC ((.(.((....)).).)) were, in that order, 23.8 °C and -8.35 kcal/mol.
As for GCCTAGCGAAAGCGGGGC (((..((....))..))), the Tm in series [1] amounted to 65.9 °C. In addition, the folding enthalpy in series [2] is -22.3 kcal/mol.
As for GCCTAGCGAAAGCGTGGC (((..((....))..))), the Tm in series [1] came out at 64.5 °C. Also, the folding enthalpy in series [2] was -30.2 kcal/mol.
The like results for GCCTAGCGAAAGCTACGC ((.((((....)))).)) were, in that order, 41.8 °C and -19 kcal/mol.
On to GCCTAGCGAAAGCTCGGC (((.(((....))).))), for which the Tm in series [1] came to 56.8 °C. Moreover, in series [2], the folding enthalpy was -39.4 kcal/mol.
As to GCCTAGGAAACTAGGC ((((((....)))))), the Tm in series [1] came to 58.7 °C. In series [2], the folding enthalpy was -36.2 kcal/mol.
On the same counts, the results for GCCTATCGAAAGATCGGC (((.(((....))).))) are 49 °C and -41.7 kcal/mol.
On the same counts, the results for GCCTATCGAAAGATGGC (((.(((....)))))) are 50.9 °C and -30.9 kcal/mol.
Take GCCTATCGAAAGATTGGC (((.(((....))).))): the Tm in series [1] is 53.4 °C. Besides, the folding enthalpy in series [2] was -35.2 kcal/mol.
The like results for GCCTATGCGAAAGCAGGC (((..(((....)))))) were, in that order, 54 °C and -23.1 kcal/mol.
The like results for GCCTCACGAAAGTGTGGC (((.(((....))).))) were, in that order, 63.5 °C and -43.5 kcal/mol.
With GCCTCAGAAATGAGGC ((((((....)))))), in series [1], the Tm is 62.5 °C. Further, the folding enthalpy in series [2] is -30.8 kcal/mol.
In the case of GCCTCCGAAAGGAAAGGC ((((((....)))..))), the Tm in series [1] amounted to 53 °C. The folding enthalpy in series [2] was -29.6 kcal/mol.
As for GCCTCCGAAAGGAGCGGC ((((((....)))..))), the Tm in series [1] is 52.3 °C. For the same sequence, the folding enthalpy in series [2] was -15.6 kcal/mol.
The like results for GCCTCCGGAAACAGAGGC (((((.(....).))))) were, in that order, 48.7 °C and -36.5 kcal/mol.
On the same counts, the results for GCCTCGACGAAAGTCGGC (((..(((....)))))) are 52.1 °C and -6.95 kcal/mol.
The like results for GCCTCGCGAAAGCGGAGC ((..(((....)))..)) were, in that order, 50.9 °C and -13.7 kcal/mol.
On to GCCTCGCGAAAGCGGGC (((.(((....)))))), for which the Tm in series [1] is 67.7 °C. Also, the folding enthalpy in series [2] was -16.4 kcal/mol.
On the same counts, the results for GCCTCGCGAAAGCGTCGC ((..(((....)))..)) are 43.1 °C and -12.2 kcal/mol.
The like results for GCCTCTCGAAAGAGTGGC (((.(((....))).))) were, in that order, 57.4 °C and -41.8 kcal/mol.
The like results for GCCTCTGCGAAAGCAGGC (((..(((....)))))) were, in that order, 50 °C and -8.17 kcal/mol.
In the case of GCCTCTGGAAACAAAGGC ((((.((....)).)))), the Tm in series [1] was determined as 36.1 °C. In addition, in series [2], the folding enthalpy was -26.1 kcal/mol.
The like results for GCCTCTGGAAACAGAGAC (.(((((....))))).) were, in that order, 40.1 °C and -18.7 kcal/mol.
The like results for GCCTGACGAAAGTCTGGC (((.(((....))).))) were, in that order, 67.5 °C and -37.2 kcal/mol.
On the same counts, the results for GCCTGAGCGAAAGCTGGC (((..(((....)))))) are 52.6 °C and -25.7 kcal/mol.
For the sequence GCCTGAGGAAACCCAGGC (((((.(....).))))), the Tm in series [1] was 53.2 °C. Also, the folding enthalpy in series [2] is -36.5 kcal/mol.
The like results for GCCTGCACGAAAGTGGGC (((..(((....)))))) were, in that order, 47.3 °C and -20.3 kcal/mol.
On the same counts, the results for GCCTGCGAAAGCACGGGC ((((((....)))..))) are 53 °C and -22.4 kcal/mol.
On the same counts, the results for GCCTGCGAAAGCACTGGC ((((((....)))..))) are 49.9 °C and -20 kcal/mol.
Consider GCCTGCGAAAGCAGAGGC ((((((....)))..))), for which the Tm in series [1] worked out at 60.1 °C. For the same sequence, the folding enthalpy in series [2] is -17.6 kcal/mol.
On the same counts, the results for GCCTGCGAAAGCAGCGGC ((((((....)))..))) are 61.6 °C and -14 kcal/mol.
The like results for GCCTGCGAAAGCATGGC ((((((....))).))) were, in that order, 65.8 °C and -30.8 kcal/mol.
The like results for GCCTGCGAAAGCATGGGC ((((((....)))..))) were, in that order, 56.7 °C and -21.4 kcal/mol.
Take GCCTGCGCGAAAGCGGGC (((..(((....)))))): in series [1], the Tm was 55.5 °C. For the same sequence, the folding enthalpy in series [2] was -15.4 kcal/mol.
On the same counts, the results for GCCTGGCCGAAAGGCGGC (((..(((....)))))) are 65.3 °C and -18.4 kcal/mol.
As to GCCTGGCGAAAGCCACGC ((.((((....)))).)), the Tm in series [1] was determined as 49 °C. The folding enthalpy in series [2] was -16.9 kcal/mol.
On the same counts, the results for GCCTGGCGAAAGCGACGC ((.(.((....)).).)) are 36 °C and -6.72 kcal/mol.
On to GCCTGGCGAAAGCTAAGC ((.(.((....)).).)), for which, in series [1], the Tm amounted to 36.2 °C. Also, in series [2], the folding enthalpy was -10.2 kcal/mol.
On the same counts, the results for GCCTGGCGAAAGCTACGC ((.(.((....)).).)) are 37.8 °C and -6.66 kcal/mol.
On the same counts, the results for GCCTGTGGAAACACAGAC (.(((((....))))).) are 42.6 °C and -15.8 kcal/mol.
On the same counts, the results for GCCTTACGAAAGTATGGC (((.(((....))).))) are 55.6 °C and -41 kcal/mol.
For the sequence GCCTTAGAAATAAGGC ((((((....)))))), the Tm in series [1] was 52.9 °C. Moreover, in series [2], the folding enthalpy was -30.2 kcal/mol.
On the same counts, the results for GCCTTCCGAAAGGATGGC (((.(((....))).))) are 62 °C and -42.1 kcal/mol.
On the same counts, the results for GCCTTCGAAAGAATGGGC ((((((....)))..))) are 42.5 °C and -28.1 kcal/mol.
The like results for GCCTTCGAAAGAATTGGC ((((((....)))..))) were, in that order, 37 °C and -22.9 kcal/mol.
Consider GCCTTCGCGAAAGCGGGC (((..(((....)))))), for which the Tm in series [1] is 55.1 °C. Besides, in series [2], the folding enthalpy is -12.2 kcal/mol.
For GCCTTCGGAAACGAAGAC (.(((((....))))).), the Tm in series [1] is 43.3 °C. Also, the folding enthalpy in series [2] is -18.4 kcal/mol.
The like results for GCCTTGCGAAAGCACCGC ((..(((....)))..)) were, in that order, 42.6 °C and -10.6 kcal/mol.
The like results for GCCTTGCGAAAGCAGTGC ((..(((....)))..)) were, in that order, 45.1 °C and -11.6 kcal/mol.
The like results for GCCTTGCGAAAGCATCGC ((..(((....)))..)) were, in that order, 51 °C and -12.4 kcal/mol.
Take GCCTTGCGAAAGCATTGC ((..(((....)))..)): the Tm in series [1] was determined as 48.2 °C. Moreover, in series [2], the folding enthalpy was -11.4 kcal/mol.
On to GCCTTGCGAAAGCCAAGC ((.(.((....)).).)), for which the Tm in series [1] amounted to 39 °C. For the same sequence, the folding enthalpy in series [2] was -8.85 kcal/mol.
The like results for GCCTTGCGAAAGCCGGGC (((..((....))..))) were, in that order, 55.1 °C and -19.9 kcal/mol.
The like results for GCCTTGCGAAAGCGGGGC (((..((....))..))) were, in that order, 65.2 °C and -33.2 kcal/mol.
The like results for GCCTTTCGAAAGAAGGGC (((.(((....))).))) were, in that order, 53.6 °C and -47.5 kcal/mol.
For GCGAAACCTCGC ((((....)))), the Tm in series [1] worked out at 49.5 °C. The folding enthalpy in series [2] is -19.9 kcal/mol.
Regarding GCGAAACGAAAGTTCCGC (((.(((....))).))), in series [1], the Tm is 52.5 °C. For the same sequence, in series [2], the folding enthalpy was -38.2 kcal/mol.
The like results for GCGAAAGTCGC ((((...)))) were, in that order, 43.8 °C and -16.6 kcal/mol.
Consider GCGAACCCGAAAGGGCGC (((..(((....)))))), for which the Tm in series [1] came to 55.5 °C. Moreover, the folding enthalpy in series [2] was -21.4 kcal/mol.
On the same counts, the results for GCGAACCGTCGC ((((....)))) are 47.7 °C and -18.7 kcal/mol.
The like results for GCGAACGAAAGTTAACGC ((((((....)))..))) were, in that order, 44.6 °C and -20.6 kcal/mol.
